High-throughput results: PubChem, several laboratories
Hits are enriched below; roughly 3.8% of the tested compounds scored in any of these assays.
MrgX1 antagonist – antagonists of human MrgX1 receptor, primary screen, HEK293 cells, Fluo-4 calcium flux; AID 588676, 2011; BAM8-22 antagonism; stronger effect = lower value; B-score at 10 µM; hit rate 1.3% among 310,000;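 active = calcium-response B-score plate-corrected more than 3 library SD below zero, starting fluorescence within 5 deviations, no agonist response on first addition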;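 note: peak minus trough fluorescence over baseline after final BAM8-22 challenge near maximal dose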
Target sequence (Q96LB2 whole entry, looked up): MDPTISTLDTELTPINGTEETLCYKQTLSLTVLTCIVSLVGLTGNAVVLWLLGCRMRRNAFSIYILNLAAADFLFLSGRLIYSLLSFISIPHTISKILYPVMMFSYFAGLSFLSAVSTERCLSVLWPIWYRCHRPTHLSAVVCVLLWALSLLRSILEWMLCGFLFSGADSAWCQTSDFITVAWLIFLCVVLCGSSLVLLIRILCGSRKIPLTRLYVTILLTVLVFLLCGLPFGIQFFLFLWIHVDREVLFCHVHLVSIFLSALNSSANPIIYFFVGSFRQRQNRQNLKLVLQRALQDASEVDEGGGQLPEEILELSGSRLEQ
MrgX1 ag – agonists of human MrgX1 receptor, primary screen, HEK293 cells, Fluo-4 calcium flux. Fluo-4 calcium fluorescence, agonist mode; stronger effect = higher value. B-score at 10 µM. AID 588627, 2011. Mas-related G-protein coupled receptor member X1 (Homo sapiens), Q96LB2. hit rate 0.44% among 310,000;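 active = calcium response B-score plate-corrected fluorescence ratio at least 3 library SD, with starting fluorescence B-score inside 5 SD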
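Material – MrgX1-expressing HEK293 cells · Input – 15,000 cells seeded per well · Dosing – compound as first of three additions · Times – overnight seeding, then 1 h dark dye loading · Measured by – kinetic Fluo-4 NW fluorescence of intracellular calcium · Read-out – B-scored fluorescence response ratio · Benchmarks – positive and negative control wells on each plate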
Lipid droplet – inhibitors of hepatocyte lipid droplet formation, primary screen, imaging, high-throughput imaging, BODIPY stain. AML12 mouse hepatocytes, oleate lipid droplets. inhibition, % at 6.5 µM. hit rate 0.4% among 240,000. AID 1656, 2009;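 active = lipid droplet intensity inhibited by at least 50%, with more than 500 cells counted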
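Assay system: AML12 mouse liver cells | Compound dosing: One dose, 6.5 µM compound | Read-out basis: Droplet intensity reduction, % inhibition | Measured by: Fluorescence imaging, 20x objective, two fields per well | Schedule: Overnight treatment with compound plus oleate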
MrgX1 PAM – positive allosteric modulators of MrgX1, primary screen, HEK293 cells, Fluo-4 calcium flux; FDSS; stronger effect = higher value; B-score at 10 µM; hit rate 0.63% among 310,000;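 active = plate-corrected calcium response at least 3 library SD above typical, normal starting fluorescence, not activating the receptor alone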;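 note: compound read alongside a low EC10 to EC30 dose of BAM8-22 agonist; peak minus trough fluorescence over baseline measured at the second addition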
RGS4 act – RGS4 potentiators or activators, primary screen, cell-based, HEK293 M3R inducible RGS4, calcium flux; B-score at 10 µM; carbachol calcium flux Fluo4; stronger effect = lower value; hit rate 0.92% among 310,000;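 active = B-score of the integrated calcium signal more than 4 SD below the library mean, with starting fluorescence not abnormally high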;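 note: negative B-score means reduced calcium response which marks RGS4 activation or potentiation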
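Reagent: ECmax carbachol challenge; Test system: M3R-expressing HEK293 line, RGS4 induced by doxycycline; Schedule: overnight RGS4 induction, 30 min dye load 37 °C, 20 min compound RT; Detection: calcium dye Fluo4 fluorescence; Read-out: Agonist-evoked peak-minus-minimum fluorescence over baseline, integrated ratio, B score.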
RGS4 inh – RGS4 inhibitors, primary screen, cell-based, HEK293 M3R inducible RGS4, calcium flux; Regulator of G-protein signaling 4 (Homo sapiens), P49798; Fluo-4 calcium flux; stronger effect = higher value; triggered by carbachol at its EC20; B-score at 10 µM; hit rate 0.45% among 310,000;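 active = B-score, a plate-corrected calcium signal, over three deviations above library mean, with baseline fluorescence within five deviations of library mean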;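 note: RGS4 expression induced by doxycycline in cells with stable M3 receptor; B-score is computed from the integrated fluorescence ratio over baseline after carbachol; higher B-score means a larger calcium signal and so more RGS4 inhibition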
Target sequence (P49798 whole entry, looked up): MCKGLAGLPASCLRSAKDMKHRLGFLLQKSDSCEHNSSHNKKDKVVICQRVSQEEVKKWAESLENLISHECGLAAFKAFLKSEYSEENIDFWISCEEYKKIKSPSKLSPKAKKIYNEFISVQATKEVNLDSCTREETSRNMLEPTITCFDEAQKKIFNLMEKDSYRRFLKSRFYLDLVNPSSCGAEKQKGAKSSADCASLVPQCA
Large screens that a line does not name were inactive.

COc1cc(/C=C2\SC(=S)N(CCC(=O)Nc3cccc(O)c3)C2=O)cc(OC)c1OC	MrgX1 antagonist -4.62, RGS4 act -8.07
COc1ccc(C(=O)NC(=S)Nc2ccccc2F)cc1	none
CCOC(=O)c1nn(-c2ccc3c(c2)CCN3C(C)=O)cc1O	none (no result: Lipid droplet)
Cc1c(Cl)c([N+](=O)[O-])nn1CCCC(=O)Nc1c(C)n(C)n(-c2ccccc2)c1=O	RGS4 act -7.33
CCn1nc([N+](=O)[O-])c(C(C#N)c2nc3ccccc3n2C)c(Cl)c1=O (configuration not stated)	none
CCOC(=O)CCSc1nc(C(C)(C)C)cc(C(F)(F)F)c1C#N	RGS4 act -7.2
COc1ccc(N=Cc2nc(-c3ccco3)oc2O)cc1	none
O=c1[nH]c(C2CCN(S(=O)(=O)c3ccc(C(F)(F)F)cc3)CC2)nc2c1nnn2Cc1ccccc1	none
O=C(CSc1nnc(COc2ccc(Cl)cc2)o1)NC1CC2CCC1C2 (configuration not stated)	MrgX1 antagonist -4.7
C/C(O)=c1/cnc2nc3ccccc3n2c1=O	none
CC1CCCC(NC(=O)CCS(=O)(=O)c2cc3c(cc2Cl)NC(=O)CO3)C1C (configuration not stated)	none
CCc1cccc2c(C(=O)COC(=O)C3=NNC(=O)CC3)c[nH]c12	none
Cc1cccc(C)c1-n1cccc1/C=C1/C(=N)N2C(=NC1=O)SN=C2S(C)(=O)=O	RGS4 act -7.86
CCOc1c(Br)cc(CNc2ccc3c(c2)OCCO3)cc1OC	none
O=C(NCCc1cccc(F)c1)C1CCN(S(=O)(=O)c2ccccc2)CC1	none
CCOc1ccc(C(Nc2cccnc2)c2cc(Cl)c3cccnc3c2O)cc1 (configuration not stated)	RGS4 act -8.3
Cc1c(C(=O)Nc2ccc(Cl)cc2)c2ccccn2c1C(=O)c1ccc([N+](=O)[O-])cc1	RGS4 act -8.21
Cc1nn(-c2ccccc2)c(Cl)c1C(=O)N1CCN(c2ncnc3c2cnn3-c2ccccc2)CC1	MrgX1 antagonist -7.6 (no result: Lipid droplet)
COc1ccc(O[C@H]2C=C[C@@H](c3ccccc3)O[C@@H]2COC(=O)CC/C(C)=N/O[C@@H](C)c2cn([C@H](CO)Cc3ccccc3)nn2)cc1	none (no result: MrgX1 antagonist, MrgX1 ag, MrgX1 PAM, RGS4 act, RGS4 inh)
O=C(NC(=S)NC1CC1)c1cccnc1	MrgX1 antagonist -4.7 (no result: Lipid droplet)
NS(=O)(=O)c1ccc(NC(=O)CCC(=O)c2ccc(Cl)s2)cc1	none
CS(=O)(=O)N(CC(=O)Nc1cccc([N+](=O)[O-])c1)c1ccccc1	none
O=C(CCN1C(=O)/C(=C\c2ccccc2)SC1=S)Nc1ccc(C(=O)O)cc1	MrgX1 PAM 14
COCCCNCCOc1ccc(C)cc1[N+](=O)[O-]	MrgX1 antagonist -4.9
Cc1cnc(NC(=O)c2sc(Nc3ccccc3)nc2N)o1	none
CCn1cc(C(=O)NC2CC(C)(C)Cc3c2cnn3-c2cccc(F)c2)cn1 (configuration not stated)	none
CCCN1CCN(CCNC(=O)Nc2cc(C)ccc2C)CC1	none
CC(=O)Nc1ccc(-c2nc3cc(Cl)ccc3o2)cc1	none
CC(/C=C1\SC(=S)N(NC(=O)c2ccc(C)cc2)C1=O)=C\c1ccccc1	none (no result: Lipid droplet)
COc1ccc(/C=C2\Sc3ccc(C(=O)NCCN4CCCCCC4)cc3N(C)C2=O)cc1	none
NNc1nc(Nc2ccccc2)nc(Nc2ccccc2)n1	none
Cc1c(C(=O)Nc2ccccc2)c2ccc(C(F)(F)F)cc2n1O	none (no result: Lipid droplet)
COc1ccc(C2N(c3ccccc3)C(=S)N3CCCN23)cc1 (configuration not stated)	none
O=C(O)c1ccccc1N/N=C\c1ccnc2ccccc12	MrgX1 ag 41 (no result: Lipid droplet)
CCN(CC)CCOC(=O)c1ccc(NC(=O)C2(c3ccccc3)CCCC2)cc1	RGS4 act -7.4 (no result: Lipid droplet)
CCN(CC)S(=O)(=O)c1ccc(Nc2nc3ccccc3n3nnnc23)cc1	MrgX1 antagonist -6.8, MrgX1 PAM 14
COc1ccc2noc3c2c1C(=O)c1ccccc1-3	RGS4 act -7.2 (no result: Lipid droplet)
CCSC1(SCC)N=C(N)C2(C#N)C(c3ccc(F)cc3)C12C#N (configuration not stated)	MrgX1 ag 29 (no result: Lipid droplet)
O=[N+]([O-])c1ccc(N/N=C\c2cccn2-c2ccccc2)nc1	MrgX1 PAM 8 (no result: Lipid droplet)
CCn1cc([N+](=O)[O-])nc1C	MrgX1 antagonist -7.5
CCN(CC)CCNC(=O)c1ccc(NC(=O)c2cn(-c3ccc(F)cc3)nc2-c2cccc(OC)c2)cc1	RGS4 act -11
O=C(O)c1ccccc1NC(=O)c1ccccc1Nc1ccccc1	none
Cc1ccc(C2C(C#N)=C(N)SC(N)=C2C#N)o1	MrgX1 antagonist -7.25 (no result: Lipid droplet)
CC(C)CC(NC(=O)c1cccs1)c1nnc(SCc2ccc(Cl)c(Cl)c2)n1C (configuration not stated)	none
CC1(C)CC(c2nc(-c3ccc(Br)cc3)cs2)CCS1 (configuration not stated)	none
Nc1nc(-c2ccccn2)nc(N)c1Cc1c(F)cccc1Cl	none
CCOC(=O)C1(CCOc2ccccc2)CCN(Cc2ccc(COC)o2)CC1	MrgX1 ag 32
O=C(O)C1=C[C@H](c2csc3ccccc23)C[C@H](OCCCCO)O1	none
CC1=C(C(=O)Nc2cc(C(=O)NCCC(C)C)ccc2C)SCCO1	none
CCO[C@@H]1OC(C(=O)Nc2ccccc2)=C[C@H](c2ccccc2)[C@H]1CCCO	none
CCN(CC)CCCN1C(=O)c2oc3ccccc3c(=O)c2C1c1cccs1 (configuration not stated)	MrgX1 PAM 11
COc1cc(C(=O)COC(=O)c2cc([N+](=O)[O-])ccc2N2CCOCC2)ccc1OC(F)F	MrgX1 antagonist -6.2 (no result: Lipid droplet)
CC12CCC(C(=O)Nc3nccs3)(OC1=O)C2(C)C (configuration not stated)	none (no result: Lipid droplet)
NS(=O)(=O)c1ccc(N/N=C/c2ccccc2Br)cc1	MrgX1 PAM 6.84
CCOC(=O)c1cc(C)nc(Sc2ccc(C)cc2)c1C#N	none
Cc1cc(/C=N/n2cnnc2)c(C)n1-c1ccc(OCc2ccc(Cl)cc2Cl)cc1	RGS4 act -8.3
NCC/C=C1/c2ccccc2CSc2ccccc21	RGS4 act -7
